Screens (PubChem)
V-ATPase pH – alters yeast V-ATPase proton transport; S. cerevisiae, pHLuorin cytosolic pH fluorescence; 350,000 tested, 0.37% active; response, % at 10 µM; in the data active = response mostly above about 7.3%, no sharp cut-off; inactive = mostly below about 5.4%; note: actives read high
GalR3 antag – human GalR3 antagonism | HEK293 GalR3-CNG cAMP membrane potential fluorescence; galR3 body fused to GalR1 C-terminus | 360,000 tested, 0.44% active | O60755 | inhibition, % at 3 µM;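 active = inhibition above the screen-wide average plus 3 SD, cut at about 13% in these data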;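 note: forskolin and galanin both at EC90 stimulate the cells; cAMP rise reported by CNG channel membrane potential dye signal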
Target sequence (O60755 1-299 limits assumed): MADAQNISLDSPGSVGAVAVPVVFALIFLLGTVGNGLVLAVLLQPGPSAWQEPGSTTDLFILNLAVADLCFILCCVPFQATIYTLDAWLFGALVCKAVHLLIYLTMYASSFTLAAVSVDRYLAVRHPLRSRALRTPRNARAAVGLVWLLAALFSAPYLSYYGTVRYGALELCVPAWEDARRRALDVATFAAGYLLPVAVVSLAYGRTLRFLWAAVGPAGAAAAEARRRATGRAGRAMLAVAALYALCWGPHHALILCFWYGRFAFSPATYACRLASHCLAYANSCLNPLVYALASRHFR
FXN GAA850 act – increases GAA850 frataxin promoter reporter activity | HEK293 lucGAA850 FXN promoter luciferase reporter, 24 h; percent of 10 µM SAHA response | AID 540364 | activation, % at 6 µM | 360,000 tested, 0.56% active;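 active = activation above the average of all compounds screened plus 3 SD, cutoff fixed separately per campaign, cut at about 7.5% in these data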
NR2E3 ag-1 – human photoreceptor-specific nuclear receptor agonism; AID 602229; inhibition of corepressor binding, % at 3.98 µM; CHO-S Gal4-NCOR/VP16-NR2E3 two-hybrid, luciferase; 360,000 tested, 0.35% active;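 active = inhibition above the mean of all tested compounds plus 3 SD, cut at about 70% in these data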;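 note: higher means lower luciferase signal from less NR2E3 corepressor binding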
HIV Env fusion – HIV envelope-mediated fusion inhibition; 360,000 tested, 1.1% active; inhibition, % at 12.3 µM; HeLa-JRFL Env/CEM21 cell fusion, luciferase;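 active = mean replicate inhibition score of at least 50 and every replicate individually at or above 50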
NR2E3 ag-2 – agonists of human nuclear receptor NR2E3 | GST-NR2E3/biotin-RetCOR TR-FRET, 1536-well | inhibition of corepressor binding, % at 4.78 µM | 320,000 tested, 0.12% active;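 active = percent inhibition above the cutoff of mean plus 3 SD of all tested compounds, set per screening campaign, cut at about 20% in these data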
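Test system – NR2E3–RetCOR corepressor complex · Quantity – NR2E3 fusion 1.35 nM · Buffer or medium – Tris pH 7.5 · Incubation – Compound–protein incubation for 5 h at 4 °C · Technique – TR-FRET, Eu(K)-anti-GST donor, streptavidin-D2 acceptor, ex 340, em 617/671 nm · Evaluation – percent inhibition of 671/617 nm emission ratio versus biotin and DMSO controls · Plate – 1536-well format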
V-ATPase pH SP – regulators of yeast V-ATPase proton transport. AID 602197. response, % at 10 µM. 980 tested, 2% active. S. cerevisiae pHLuorin cytosolic pH. shares compounds with V-ATPase pH; in the data active = response above about 24%
Each line names hits and unclear results; the compound was inactive in the other large screens (follow-up assays come after a bar, where shown). Shown are actives, neighbours in structure and some others; about 2.2% of the full set was active somewhere.

O=C(NCCCCNC(=O)c1ccc(F)cc1)c1ccc(F)cc1	none | V-ATPase pH SP inactive
COc1ccc2c3c([nH]c2c1)[C@@H](CO)N(C(=O)c1ccncc1)CC31CCN(Cc2cccnc2)CC1	none (no result: V-ATPase pH, GalR3 antag, FXN GAA850 act, NR2E3 ag-1, NR2E3 ag-2)
Cc1cc2nc3ccc(=[N+](C)C)cc-3sc2cc1N	none (no result: GalR3 antag, HIV Env fusion, NR2E3 ag-2)
CCN1C(=O)[C@H]2[C@H]3CN=C(SCc4ccccc4)N3[C@@](C)(C(=O)OC)[C@H]2C1=O	none (no result: NR2E3 ag-2)
CCOC(=O)Cn1c(C)nc2ccccc21	none (no result: HIV Env fusion) | V-ATPase pH SP inactive
Cc1ccc(OCc2cc(C(=O)NCC(C)(C)N3CCOCC3)no2)cc1C	V-ATPase pH 8.2 | V-ATPase pH SP inactive
O=C(C/C(=N/O)c1ccccc1O)C(F)F	V-ATPase pH 26.3 (no result: HIV Env fusion) | V-ATPase pH SP inactive
CN(C)C(=O)C[C@@H]1C[C@@H]2c3cc(NC(=O)Nc4ccccc4F)ccc3O[C@@H]2[C@@H](CO)O1	none (no result: V-ATPase pH, GalR3 antag, FXN GAA850 act, NR2E3 ag-1, NR2E3 ag-2)
C[C@@H]1CN([C@@H](C)CO)C(=O)c2cc(-c3cccc(F)c3)cnc2O[C@@H]1CN(C)Cc1cccc(F)c1	none (no result: V-ATPase pH, GalR3 antag, FXN GAA850 act, NR2E3 ag-1, NR2E3 ag-2)
Cc1ccc(/C=N/NC(=O)Nc2ccccc2)o1	V-ATPase pH 38 | V-ATPase pH SP inactive
C[C@H](CO)N1C[C@H](C)[C@@H](CN(C)S(=O)(=O)c2ccc(F)cc2)Oc2c(NC(=O)NC3CCCCC3)cccc2C1=O	V-ATPase pH 12.9 (no result: NR2E3 ag-2) | V-ATPase pH SP inactive
CCOC(=O)c1cc(-c2ccc(OC)cc2)nc2c1c(C)nn2CCC#N	none
COC(=O)c1cn(NC(=O)Cc2ccccc2Br)c(=O)c2ccccc12	V-ATPase pH 9.1 | V-ATPase pH SP inactive
CCOc1ccc(NC(=O)CCC(=O)NNC(=O)c2ccco2)cc1	V-ATPase pH 9.2 | V-ATPase pH SP inactive
COc1cccc(NC(=O)C(OC(=O)/C=C/c2ccc3c(c2)OCO3)c2ccccc2)c1 (stereo not drawn)	V-ATPase pH 11 | V-ATPase pH SP inactive
CN1CCN(c2nc3c(c(=O)n(C)c(=O)n3C)n2Cc2ccc(Cl)cc2)CC1	V-ATPase pH 8.0 | V-ATPase pH SP inactive
CC(=O)N(C)C[C@@H]1Oc2cc(C#CCN(C)C)ccc2S(=O)(=O)N([C@@H](C)CO)C[C@H]1C	none (no result: V-ATPase pH, GalR3 antag, FXN GAA850 act, NR2E3 ag-1, NR2E3 ag-2)
N/C(=N\N=C\c1ccc(O)cc1)c1nonc1N	none
O=C(C1CCN(c2nc(-c3ccccc3)nc3c2CCC3)CC1)N1CCC(O)CC1	V-ATPase pH 11.3 (no result: HIV Env fusion) | V-ATPase pH SP inactive
CC(=O)N1N=C(c2ccccc2)OC1(C)CC(=O)Nc1ccccc1 (stereo not drawn)	V-ATPase pH 8.3 | V-ATPase pH SP inactive
O=C(C[C@@H]1CC[C@@H](NC(=O)c2ccc(F)cc2)[C@@H](CO)O1)NCCc1ccccc1	none (no result: V-ATPase pH, GalR3 antag, FXN GAA850 act, NR2E3 ag-1, NR2E3 ag-2)
O=C(Cc1ccccn1)N[C@@H]1CC[C@@H](CCn2cc(-c3cccnc3)nn2)O[C@H]1CO	none (no result: V-ATPase pH, GalR3 antag, FXN GAA850 act, NR2E3 ag-1, NR2E3 ag-2)
CCOC(=O)Cc1nc2ccccc2n(CC#N)c1=O	none | V-ATPase pH SP inactive
COc1cc(NC(=O)CCn2c(=O)[nH]c3ccsc3c2=O)cc(OC)c1	V-ATPase pH 7.7 | V-ATPase pH SP inactive
CCOc1ccc(NC(=O)CCC(=O)N/N=C(\C)c2cccs2)cc1	V-ATPase pH 8.8 | V-ATPase pH SP inactive
COc1nc(N(C)C)nc(N(C#N)S(=O)(=O)c2ccc(C)cc2)n1	V-ATPase pH 11.0 | V-ATPase pH SP inactive
COC(=O)Cn1c(=O)c(C)nc2ccccc21	none | V-ATPase pH SP inactive
COc1ccccc1NC(=O)C(C)OC(=O)CCCOc1ccccc1 (stereo not drawn)	V-ATPase pH 11 | V-ATPase pH SP inactive
O=C(N/N=C/c1cccc([N+](=O)[O-])c1)c1ccc(CN2CCOCC2)cc1	V-ATPase pH 14 | V-ATPase pH SP inactive
CCOC(=O)Cn1c(C(C)=O)nc2ccccc21	none | V-ATPase pH SP inactive
CCOc1ccc(-n2c(SCC(=O)NCc3ccco3)nc3c([nH]c4ccccc43)c2=O)cc1	V-ATPase pH 10.0 | V-ATPase pH SP inactive
COc1ccc(CNC(=S)NCc2ccc(OC)cc2)cc1	V-ATPase pH 7.1 | V-ATPase pH SP inactive
